How the values were obtained:
[1] = system: NAD(P)H quinone oxidoreductase (NQO1); assay: NQO1 activity in mammary gland of ACI rats; type: in vivo; conditions: 4 days
Outline: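 Female ACI rats (n=6/group) were dosed 4 days: EB 1 mg/kg/day sc, alone or with the test compound at 80 mg/kg/day sc or extracts at 2 g/kg/day by gavage. Sesame oil or corn oil/PEG was the vehicle. Frozen mammary tissue was homogenized; NQO1 activity was read at 610 nm in clear supernatant (30 µg protein). Results are fold induction relative to control; mean ± SEM.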

CYP1B1 [2] = assay: CYP1B1 mRNA expression in mammary tissue, RT-qPCR; type: in vivo; conditions: ACI rats, 4 days
Outline: (§1)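 Female ACI rats (5 weeks old, acclimated 1 week, phytoestrogen-free AIN-76A diet, n=6/group) received sc EB 1 mg/kg/day, sc test compound 80 mg/kg/day or gavaged extracts 2 g/kg/day for 4 days. Vehicles were sesame oil sc, or 50% corn oil with 50% PEG/H2O by gavage. Rats were killed day 5; mammary mRNA was measured by TaqMan RT-qPCR with ACTB probe; mean ± SEM, ANOVA/Dunnett or t-test.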

CYP1A1 [3] = assay: CYP1A1 mRNA expression in mammary tissue, RT-qPCR; type: in vivo; conditions: ACI rats, 4 days
Outline: as §1

[4] = system: NAD(P)H quinone oxidoreductase (NQO1); assay: NQO1 activity in liver tissue of ACI rats; type: in vivo; conditions: EB 1 mg/kg/day sc, 4 days, vs vehicle
NQO1 [5] = conditions: Sprague-Dawley rats; cited from earlier work
NQO1 [6] = conditions: Sprague-Dawley rats; cited from earlier work; remark: listed apart in the source
[7] = system: estrogen oxidative metabolism (2-MeOE1); assay: 2-MeOE1 in serum by LC-MS/MS; type: in vivo; conditions: ACI rats, 4 days, co-administered with EB 1 mg/kg/day; GG, GI 2 g/kg/day, LicA 80 mg/kg/day
P450 3A4 [8] = conditions: HepG2 cells; cited from earlier work
E2/E1 levels = E2/E1 levels in serum by LC-MS/MS; type: in vivo; conditions: ACI rats, 4 days, co-administered with EB
[9] = type: in vivo; conditions: ACI rats after GG or GI 2 g/kg/day gavage + EB for 4 days
Outline: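 Female ACI rats (n=6/group) got extracts 2 g/kg/day by gavage plus sc EB 1 mg/kg/day for 4 days. Serum, liver and mammary homogenates (70% aqueous methanol, 0.1% formic acid) were spiked with naringenin internal standard and protein-precipitated with ice-cold ACN. Supernatant was dried, taken up in 20% ACN and analysed by UHPLC-MS/MS, negative ESI, SRM. Extracts were run at 10 μg/mL in 50% methanol.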

[10] = system: estrogen oxidative metabolism; conditions: MCF-10A cells; cited from earlier work
CYP1A1 [11] = type: cell-based, human; conditions: MCF-10A cells, compound 20 µM, 24 h; for Increase of CYP1A1 expression: relative to control
[12] = LicA metabolites in serum, liver and mammary gland, UHPLC-MS/MS; type: in vivo; conditions: ACI rats, sc administration of LicA
Outline: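 ACI rats got the test compound sc at 80 mg/kg/day with EB 1 mg/kg/day sc for 4 days and were killed day 5. Serum, and liver or mammary homogenates in 70% aqueous methanol with 0.1% formic acid, were spiked with naringenin. They were precipitated with ice-cold ACN (15 min, 13000 x g, 4 °C), dried under nitrogen and reconstituted in 20% ACN. Metabolites were profiled by UHPLC-MS/MS on C18.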

CYP1B1 [13] = type: cell-based, human; conditions: MCF-10A cells, compound 20 µM, 24 h; for Induction of CYP1B1 expression: relative to control
P450 1A2 = conditions: cited from earlier work
XRE-luciferase reporter = conditions: HepG2 cells; cited from earlier work
P450 3A4 [14] = conditions: cited from earlier work
NQO1 [15] = conditions: previous in vitro studies; cited from earlier work
NQO1 [16] = conditions: cited from earlier work
CYP1A1 [17] = conditions: female Sprague-Dawley rats; cited from earlier work
[18] = with EB, GG, GI 2 g/kg/day, LicA 80 mg/kg/day

With `C[C@]12CC[C@@H]3c4ccc(OC(=O)c5ccccc5)cc4CC[C@H]3[C@@H]1CC[C@@H]2O` [EB, estradiol benzoate, reference compound] the “Effect of EB on NQO1 activity in the mammary gland” value ([1]; EB 1 mg/kg/day, vs vehicle) was “slightly reduced”, the “CYP1B1 expression in mammary tissue, fold lower than the vehicle control group” value (CYP1B1 [2]; EB 1 mg/kg/day) was 5 fold and the “CYP1A1 expression in mammary tissue, fold lower than the vehicle control group” value (CYP1A1 [3]; EB 1 mg/kg/day) was 3 fold. For the same compound, the “Effect of EB alone on NQO1 activity in liver tissue” value [4] was “did not affect the NQO1 activity significantly”.

For `COc1cc(O)c(CC=C(C)C)c(O)c1C(=O)/C=C/c1ccc(O)cc1` [xanthohumol], the “NQO1 induction in the mammary gland” value (NQO1 [5]) is given as “no NQO1 induction” and the “NQO1 induction in liver tissues” value (NQO1 [6]) is given as “significant NQO1 induction”.

In the case of `C=CC(C)(C)c1cc(/C=C/C(=O)c2ccc(O)cc2)c(OC)cc1O` [LicA, licochalcone A], the “Reduction of 2-MeOE1 in serum, of the EB treatment group” value [7] is reported as about 70%, the “Induction of NQO1 activity in mammary tissue” value ([1]; co-treatment with EB, GG, GI 2 g/kg/day, LicA 80 mg/kg/day) is reported as “No induction” and the “Down-regulation of CYP1B1 expression in mammary tissue compared to the EB treatment group” value (CYP1B1 [2]; [18]) is reported as “no statistical difference”. The “P450 3A4 gene expression” value (P450 3A4 [8]) was “decreased”, the “Effect on E2/E1 levels in serum” value (E2/E1 levels) was “only slightly influenced” and the “Presence in liver and mammary tissues (qualitative)” value (“Presence” below) [9] was “available”. For the same compound, the “Effect on estrogen oxidative metabolism” value [10] was “inhibited”, the “CYP1A1 expression, fold lower than basal levels” value (CYP1A1 [11]) was 34 fold and the “GSH conjugate in the liver” value [12] was “major metabolite”. The “GSH conjugate in the serum and mammary tissues” value [12] was “minor metabolite”, the “Main metabolism in serum, liver and mammary tissues” value [12] was “glucuronidation reactions dominated” and the “Sulfation in mammary tissue” value [12] was “not detectable”. The “Sulfation in serum and liver” value [12] was “minor”, the “Upregulation of CYP1A1 in mammary tissue compared to the EB treatment group” value (CYP1A1 [3]; [18]) was “no statistical difference” and the “CYP1B1 expression, fold lower than basal levels” value (CYP1B1 [13]) was 10 fold. For the same compound, the “Inhibition of P450 1A2 activity” value (P450 1A2) was “moderately inhibited”, the XRE-luciferase reporter activity (XRE-luciferase reporter) was “inhibited” and the “Inhibition of P450 3A4 activity” value (P450 3A4 [14]) was “moderately inhibited”.

In the case of `O=C1C[C@@H](c2ccc(O)cc2)Oc2cc(O)ccc21` [LigF, liquiritigenin], the “Presence” value [9] is given as “available”, the “Effect on estrogen oxidative metabolism” value [10] is given as “no effect” and the “Increase of CYP1A1 expression” value (CYP1A1 [11]) is given as “did not affect”. For the same compound, the “Induction of CYP1B1 expression” value (CYP1B1 [13]) was 2 fold and the “Effect on NQO1 activity in vitro” value (NQO1 [15]) was “no effect”.

For `O=c1cc(-c2ccc(Br)cc2)oc2ccccc12` [4’bromoflavone], the “NQO1 induction in liver tissues” value (NQO1 [6]) is given as “significant NQO1 induction”.

For `O=C(/C=C/c1ccc(O)cc1)c1ccc(O)cc1O` [LigC, isoliquiritigenin], the “Induction of NQO1 activity in in vivo models” value (NQO1 [16]) is given as “didn’t induce”, the “Presence” value [9] is given as “available” and the “Effect on estrogen oxidative metabolism” value [10] is given as “increase”. For the same compound, the “Increase of CYP1A1 expression” value (CYP1A1 [11]) was 4 fold, the “Increase of CYP1A1 levels in mammary tissues” value (CYP1A1 [17]) was 6.84 fold and the “Induction of CYP1B1 expression” value (CYP1B1 [13]) was 2.5 fold. The “Inhibition of P450 1A2 activity” value (P450 1A2) was “weakly” and the “Inhibition of P450 3A4 activity” value (P450 3A4 [14]) was “weakly”.

For `CC1(C)C=Cc2c(ccc3c2OC[C@@H](c2ccc(O)cc2O)C3)O1` [glabridin], the “Presence” value [9] is listed as “not detected”, the “Inhibition of P450 1A2 activity” value (P450 1A2) is listed as “weakly” and the “Inhibition of P450 3A4 activity” value (P450 3A4 [14]) is listed as “weakly”.
